For orientation: half-life means how long it takes for the measured level to halve. Usually fraction unbound stands for the share of the substance not bound to proteins or other matrix.

These results are taken from ChEMBL document CHEMBL5131571, “Design, Synthesis, and Evaluation of Lung-Retentive Prodrugs for Extending the Lung Tissue Retention of Inhaled Drugs” (J Med Chem, 2022).

The nature of data set [1]: Drug metabolism in rat lung homogenate assessed as piperidin-4-yl-2-hydroxy-2,2-diphenylacetate formation at 1500 ng/ml by MS/MS analysis. It is filed as ADME, tissue-based. The following applies: tissue homogenate. Summed up: (§1)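 Wistar Han rat lung homogenized, then diluted 1 in 4 by mass with water (pH 6.8). Incubated at nominal 1500 ng/mL, 37 °C. Breakdown followed over 1500 min by MS/MS against authenticated samples of prodrug, intermediate and parent.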

The nature of data set [2]: Drug metabolism in rat lung homogenate assessed as 1-(((S)-2-Amino-3,3-dimethylbutanoyl)oxy)ethyl-4-(2-hydroxy-2,2-diphenylacetoxy)piperidine-1-carboxylate Hydrochloride intermediate formation at 1500 ng/ml by MS/MS analysis. It is filed as ADME, tissue-based. Conditions: tissue homogenate. Summed up:
as §1

Data set [3] can be described thus: Stability in Crl Wistar Han rat blood at pH 7.2 assessed as half life by mass spectroscopic analysis. The data set is classed as ADME, tissue-based. Summed up:
(§2)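 1000 ng/mL final (from 200 μg/mL D6-DMSO stock) in prewarmed matrix at 37 °C with continuous shaking, triplicate. Matrices: pH 6.5 or 7.4 phosphate buffer, 1 in 4 water-diluted Wistar Han lung homogenate (pH 6.8), or fresh rat blood. Timed aliquots quenched in MeCN with labetalol/reserpine internal standards. Half-life by MS, mean ± SD.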

Data set [4] is described as follows: Stability of compound in PBS at pH 7.4 assessed as half life by LC-MS analysis. The data set is classed as physicochemical. Summed up:
as §2

Data set [5] in a line: Stability of compound in PBS at pH 6.5 assessed as half life by LC-MS analysis. The data set is classed as physicochemical. An outline of the steps: as §2
A short description of data set [6]: Stability in Crl Wistar Han rat lung homogenate at pH 6.8 assessed as half life by mass spectroscopic analysis. It is filed as ADME, tissue-based. Summed up:
as §2

Data set [7] is described as follows: Plasma concentration in Crl Sprague-Dawley rat at 0.2 mg/kg, IT measured at 1 hr by LC-MS/MS analysis. It is filed as ADME, organism-based. Summed up: (§3)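 Male Sprague Dawley rats, n = 3 per time point, given a single intratracheal dose of 0.2 mg/kg at 1 mL/kg in 5% ethanol in pH 6.5 PBS. Serial blood into EDTA, centrifuged for plasma. At 24 h, lungs taken after CO2 euthanasia, rinsed, blotted, weighed, snap-frozen and homogenized. Methanol/acetonitrile protein precipitation with imipramine internal standard. Quantified by LC–MS/MS.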

The nature of data set [8]: Plasma concentration in Crl Sprague-Dawley rat at 0.2 mg/kg, IT measured at 0.25 hrs by LC-MS/MS analysis. The data set is classed as ADME, organism-based. An outline of the steps:
as §3

Data set [9] in a line: Plasma concentration in Crl Sprague-Dawley rat at 0.2 mg/kg, IT measured at 0.5 hrs by LC-MS/MS analysis. The data set is classed as ADME, organism-based. An outline of the steps:
as §3

Data set [10] can be described thus: Plasma concentration in Crl Sprague-Dawley rat at 0.2 mg/kg, IT measured at 2 hrs by LC-MS/MS analysis. It is filed as ADME, organism-based. Summed up:
as §3

Data set [11] can be described thus: Drug metabolism in rat lung homogenate assessed as 1-(((R)-2-amino-3,3-dimethylbutanoyl)oxy)ethyl 4-(2-hydroxy-2,2-diphenylacetoxy)piperidine-1-carboxylate intermediate formation at 1500 ng/ml by MS/MS analysis. It is filed as ADME, tissue-based. The following applies: tissue homogenate. An outline of the steps:
as §1

Data set [12] is described as follows: Plasma concentration in Crl Sprague-Dawley rat at 0.2 mg/kg, IT measured at 3 to 24 hrs by LC-MS/MS analysis. The data set is classed as ADME, organism-based. The following applies: in vivo, other, time 3-24 hrs. Summed up:
as §3

The nature of data set [13]: Protein binding to Crl Wistar Han rat lung homogenate assessed as free fraction by mass spectroscopic analysis. The data set is classed as ADME, tissue-based. An outline of the steps:
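Rapid equilibrium dialysis of spiked 1 in 4 Wistar Han rat lung homogenate (1000 ng/mL) against pH 6.5 PBS, 4 h, 37 °C, orbital shaking. Recovery and time-0/240 matrix controls included. Samples matrix-matched 1:1, MeCN precipitation with labetalol/reserpine internal standards, MS quantification. Triplicate, mean ± SD.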

A short description of data set [14]: Drug concentration in lung of Crl Sprague-Dawley rat at 0.2 mg/kg, IT measured at 24 hrs by LC-MS/MS analysis. It is filed as ADME, organism-based. Conditions: read-out: Ct. An outline of the steps:
as §3

Regarding `CC(OC(=O)[C@@H](NC(=O)[C@@H](N)CCCCN)C(C)(C)C)OC(=O)N1CCC(OC(=O)C(O)(c2ccccc2)c2ccccc2)CC1.Cl.Cl` (stereo not given in full), the Drug metabolism result in [1] and in data set [2] was “Metabolite_Detected” throughout.
For the molecule `CC(OC(=O)C[C@@H](N)CCCCN)OC(=O)N1CCC(OC(=O)C(O)(c2ccccc2)c2ccccc2)CC1.Cl.Cl` (stereo not given in full), the half-life is 0.3 h in data set [3], 5.9 h in [4], 29.1 h in data set [5] and 3.1 h in [6].
In the case of `CC(OC(=O)[C@H](NC(=O)[C@@H](N)CCCCN)C(C)(C)C)OC(=O)N1CCC(OC(=O)C(O)(c2ccccc2)c2ccccc2)CC1.Cl.Cl` (stereo not given in full), the concentration at 1 h in [7] amounted to 2.1 ng/mL. In [8], this molecule returned a concentration at 0.25 h of 2.03 ng/mL. This molecule also had a concentration at 0.5 h in [9] of 1.63 ng/mL. In data set [10], this molecule yielded a concentration at 2 h of 1.25 ng/mL. For the same molecule, the results for the Drug metabolism result in data set [11] and in data set [1] were “Metabolite_Notdetected” and “Metabolite_Detected”, respectively. This molecule had a Cp in data set [12] of 1 ng/mL. Besides, the free fraction (fraction unbound) in data set [13] amounted to 0.005. Further, the concentration at 24 h in [14] is 20000 ng/mL.
